The record followed here is ChEMBL document CHEMBL1687807, “Effect of N-1/c-8 ring fusion and C-7 ring structure on fluoroquinolone lethality” (2010).

In general, MIC refers to the least concentration at which growth counts as inhibited.

Common to all, as to format: functional
In test [1] the test system is Escherichia coli. Kind of test: Ratio of LD99 for Escherichia coli K-12 DM4100 to MIC for Escherichia coli K-12 DM4100. In outline:
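MIC: 10^4 to 10^5 cells/ml incubated at 37°C in LB broth with serial 2-fold quinolone dilutions. Lethality: midlog cultures grown aerobically at 37°C and exposed to quinolone for 2 h, then plated on drug-free agar overnight for CFU. Survival is expressed as percent of CFU at drug addition.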

Test [2] relates to Escherichia coli. Kind of test: Bactericidal activity against Escherichia coli K-12 DM4100 after 2 hrs in presence of protein synthesis inhibitor chloramphenicol treated 10 mins before compound challenge. In outline: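 Midlog E. coli grown aerobically at 37°C in LB. Chloramphenicol added to 20 μg/ml 10 min before quinolone, then 2 h further incubation. Cells diluted in growth medium and plated on drug-free agar, then incubated overnight at 37°C for CFU counts. Percent survival is relative to CFU at quinolone addition.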

In test [3] the test system is Escherichia coli. Kind of test: Bacteriostatic activity against Escherichia coli K-12 DM4100. In outline: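 MIC by broth dilution: E. coli K-12 DM4100 at 10^4 to 10^5 cells/ml in LB liquid medium with serial 2-fold dilutions of quinolone, incubated at 37°C. Drug stock dilutions made in sterile distilled water.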

Converted amounts (≈) assume the structure as drawn.

As for `COc1c(N2C[C@@H]3CCCN[C@@H]3C2)c(F)cc2c(=O)c(C(=O)O)cn(C3CC3)c12` [MOXIFLOXACIN], in the test with Escherichia coli [1], the Ratio is recorded as 4. Moreover, the LD99 in the test on Escherichia coli [2] came to 0.5 µg/mL. It took 0.125 µg/mL (≈ 0.311 µM) to inhibit growth in the test with Escherichia coli [3] (MIC).

For the compound `C[C@H]1COc2c(N3C[C@@H]4CCCN[C@@H]4C3)c(F)cc3c(=O)c(C(=O)O)cn1c23`, in the test with Escherichia coli [1], the Ratio amounted to 2. Besides, the LD99 with Escherichia coli [2] came to 0.25 µg/mL. The compound further came in with a minimal inhibitory concentration (MIC) in the test on Escherichia coli [3] of 0.125 µg/mL (≈ 0.323 µM).

For `CCN1CCN(c2c(F)cc3c(=O)c(C(=O)O)cn(C4CC4)c3c2OC)CC1`, the Ratio in the test on Escherichia coli [1] is given as 1.4. Moreover, in the test on Escherichia coli [2], the LD99 turned out to be 0.14 µg/mL. In the test on Escherichia coli [3], this compound yielded an MIC of 0.1 µg/mL (≈ 0.257 µM).

For the compound `CCN1CCN(c2c(F)cc3c(=O)c(C(=O)O)cn4c3c2OC[C@@H]4C)CC1`, the Ratio with Escherichia coli [1] turned out to be 2. For the same compound, the LD99 in the test with Escherichia coli [2] came to 1.5 µg/mL. In addition, in the test with Escherichia coli [3], 0.75 µg/mL (≈ 2 µM) was the least that counted as inhibitory (MIC).

In the case of `C[C@H]1COc2c(N3CCNCC3)c(F)cc3c(=O)c(C(=O)O)cn1c23` [N-DESMETHYL LEVOFLOXACIN], the Ratio in the test on Escherichia coli [1] is recorded as 1.2. Moreover, the LD99 in the test on Escherichia coli [2] was 1.2 µg/mL. For the same compound, the MIC in the test with Escherichia coli [3] was 1 µg/mL (≈ 2.88 µM).

With `CC1CN(c2c(F)cc3c(=O)c(C(=O)O)cn4c3c2OC[C@@H]4C)CCN1` (stereo not given in full), in the test on Escherichia coli [1], the Ratio worked out at 2.4. Moreover, the LD99 with Escherichia coli [2] amounted to 0.74 µg/mL. This compound also yielded a minimum inhibitory concentration (MIC) against Escherichia coli [3] of 0.31 µg/mL (≈ 0.858 µM).

For the compound `COc1c(N2CCN(C)CC2)c(F)cc2c(=O)c(C(=O)O)cn(C3CC3)c12`, the Ratio in the test with Escherichia coli [1] is on record as 3.2. Also, the LD99 in the test with Escherichia coli [2] came out at 0.2 µg/mL. The minimal inhibitory concentration (MIC) in the test on Escherichia coli [3] was determined as 0.062 µg/mL (≈ 0.165 µM).

For `CCC1CN(c2c(F)cc3c(=O)c(C(=O)O)cn4c3c2OC[C@@H]4C)CCN1` (stereo not given in full), the Ratio in the test on Escherichia coli [1] was found to be 2. In the test with Escherichia coli [2], the LD99 worked out at 0.5 µg/mL. The same compound showed a minimal inhibitory concentration (MIC) against Escherichia coli [3] of 0.25 µg/mL (≈ 0.666 µM).

Consider `COc1c(N2CCNC(C)C2)c(F)cc2c(=O)c(C(=O)O)cn(C3CC3)c12` (stereo not given) [GATIFLOXACIN], for which the Ratio in the test with Escherichia coli [1] is reported as 5. The LD99 in the test on Escherichia coli [2] is 0.2 µg/mL. Further, the lowest concentration to inhibit growth in the test on Escherichia coli [3] (MIC) was 0.04 µg/mL (≈ 0.107 µM).

As to `C[C@H]1COc2c(N3CCN(C)CC3)c(F)cc3c(=O)c(C(=O)O)cn1c23.C[C@H]1COc2c(N3CCN(C)CC3)c(F)cc3c(=O)c(C(=O)O)cn1c23.O` [LEVOFLOXACIN], the Ratio in the test with Escherichia coli [1] turned out to be 4. For the same compound, in the test with Escherichia coli [2], the LD99 worked out at 0.8 µg/mL. The compound also registered an MIC with Escherichia coli [3] of 0.2 µg/mL.

For `CN1CCN(c2c(F)cc3c(=O)c(C(=O)O)cn4c3c2SCC4)CC1` [RUFLOXACIN], in the test on Escherichia coli [1], the Ratio is 7. For the same compound, the LD99 in the test with Escherichia coli [2] worked out at 7 µg/mL. Moreover, it took 1 µg/mL (≈ 2.75 µM) to inhibit growth with Escherichia coli [3] (MIC).

Regarding `C[C@H]1COc2c(C3(N)CC3)c(F)cc3c(=O)c(C(=O)O)cn1c23` [PAZUFLOXACIN], in the test with Escherichia coli [1], the Ratio turned out to be 4. For the same compound, the LD99 with Escherichia coli [2] worked out at 0.08 µg/mL. For the same compound, the lowest concentration to inhibit growth in the test with Escherichia coli [3] (MIC) was 0.02 µg/mL (≈ 0.0628 µM).

Turning to `CCC1CN(c2c(F)cc3c(=O)c(C(=O)O)cn(C4CC4)c3c2OC)CCN1` (stereo not given), the Ratio with Escherichia coli [1] turned out to be 5. For the same compound, the LD99 in the test with Escherichia coli [2] was determined as 0.8 µg/mL. This compound also gave an MIC in the test on Escherichia coli [3] of 0.16 µg/mL (≈ 0.411 µM).

Turning to `COc1c(N2CCNCC2)c(F)cc2c(=O)c(C(=O)O)cn(C3CC3)c12`, the Ratio with Escherichia coli [1] worked out at 1.3. For the same compound, the LD99 in the test on Escherichia coli [2] amounted to 0.04 µg/mL. Moreover, it took 0.031 µg/mL (≈ 0.0858 µM) to inhibit growth with Escherichia coli [3] (MIC).

Regarding `CN1CCN(c2c(F)cc3c(=O)c(C(=O)O)cn4c3c2OCN4C)CC1` [MARBOFLOXACIN], the Ratio with Escherichia coli [1] was 3. In the test with Escherichia coli [2], the LD99 stood at 0.06 µg/mL. For the same compound, inhibition of growth with Escherichia coli [3] (MIC) required 0.02 µg/mL (≈ 0.0552 µM).
